Assay: Toxicity liver stage against HepG2, at 10uM
Assay type: cell-based
Parameters: test concentration 10 uM, cell line HepG2-A16-CD81EGFP
Settings: human, HepG2-A16-CD81EGFP cells; read-out: INHIBITION
Procedure, shortened: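 Uninfected HepG2-A16-CD81EGFP cells, 3 × 10^3 per well, 1536-well, plated on prespotted compound at 10 μM final, parasite-free screening media added to match infected plates; puromycin 10 μM positive, DMSO 0.5% negative; run in parallel with 48 h PbLuc assay at 37 °C, 5% CO2; viability by CellTiter-Glo luminescence, normalized to controls.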

## F[C@@H]1CN(CC2CC2)C[C@@H]1OCc1nc2cnccc2[nH]1
  cytotoxicity at 10 µM: 8.42%

## O=C(O)CNC(=O)Cc1csc(-c2ccccc2F)n1
  cytotoxicity at 10 µM: -10.5%

## CCN(CC)CCSc1nnc(N2CCN(c3ccc(F)cc3)CC2)s1
  cytotoxicity at 10 µM: -5.12%

## COc1cc(C)c(C)cc1S(=O)(=O)NCC(O)c1cccn1C (stereo not given)
  cytotoxicity at 10 µM: -6.19%

## O=C1NC(c2ccccc2)=N[C@@]12CC[C@@H]1CN(Cc3cccnc3)C[C@@H]12
  cytotoxicity at 10 µM: 6.8%

## CC(C)C(=O)N1CCCC(Cc2ncccn2)C1 (stereo not given)
  cytotoxicity at 10 µM: -2.49%

## CC1(C)O[C@@](C)([C@H]2CC3(CCN(c4ncccn4)CC3)CO2)CC[C@@H]1O
  cytotoxicity at 10 µM: 4.98%

## CC(C)c1ncc(CN2CCC(O)(c3ccccc3F)CC2)cn1
  cytotoxicity at 10 µM: -0.882%

## c1ccc(Cc2cccc(C3CCCN3C3CCOCC3)n2)cc1 (stereo not given)
  cytotoxicity at 10 µM: 1.62%

## Cc1nc(N(C)C)cc(C2(C)CCNCC2)n1
  cytotoxicity at 10 µM: -6.07%

## CN(C)c1cncc(C2CCCN2S(=O)(=O)c2cn(C)cn2)n1 (stereo not given)
  cytotoxicity at 10 µM: -27.1%

## Cc1ncccc1Oc1cncc(C2CCCN2Cc2cncn2C)n1 (stereo not given)
  cytotoxicity at 10 µM: -32.8%

## CCn1ncc(S(=O)(=O)NC2(CN3CCOCC3)CCCCC2)c1C
  cytotoxicity at 10 µM: 3.83%

## Cc1nc(C2CN(C)CCO2)cc(N2CCC(CO)CC2)n1 (stereo not given)
  cytotoxicity at 10 µM: -34%

## Cc1cnn(CC2CCN(CC(O)c3ccccc3)CC2)c1 (stereo not given)
  cytotoxicity at 10 µM: -8.46%

## CCC(Sc1ncc(CO)n1C)c1ccccc1 (stereo not given)
  cytotoxicity at 10 µM: -45.3%

## Cc1ccc(C)c(-n2ncc(NC(=O)NC3(C)CCOC3)c2C)c1 (stereo not given)
  cytotoxicity at 10 µM: -41.6%

## O=C(CCOc1ccccc1)NS(=O)(=O)Cc1ccccc1
  cytotoxicity at 10 µM: -1.48%

## CN(C)CC(O)Cn1cc(NCc2ccc(Br)cc2)cn1 (stereo not given)
  cytotoxicity at 10 µM: 7.48%

## Cc1cc(CNS(=O)(=O)CCCC#N)ccc1N(C)C
  cytotoxicity at 10 µM: -5.18%

## CCc1nnc(C(C)N2CCN(CCC(=O)NC3CC3)CC2)o1 (stereo not given)
  cytotoxicity at 10 µM: 16%

## Cc1noc(CCCNC(=O)C2CSCN2C(=O)C(C)(C)C)n1 (stereo not given)
  cytotoxicity at 10 µM: -54.4%

## Cc1oc(C)c(C(=O)NS(=O)(=O)c2ccc3c(c2)OCCO3)c1Br
  cytotoxicity at 10 µM: 4.4%

## COC(=O)CN(C(=O)c1ccc(Cl)cn1)c1cccc(F)c1
  cytotoxicity at 10 µM: -8.61%

## O=C(CCNC1(c2nccs2)CCCC1)N1CCOCC1
  cytotoxicity at 10 µM: 0.79%

## CC(C(=O)N1CCc2ccccc2C1)N(C)Cc1cscn1 (stereo not given)
  cytotoxicity at 10 µM: -1.6%

## CCn1c(C)cc(C(=O)N2CCC(Nc3ccc(C)nn3)CC2)c1C
  cytotoxicity at 10 µM: -5.52%

## Cc1csc(C2(NC(=O)CCNC(=O)C(C)(C)C)CCCC2)n1
  cytotoxicity at 10 µM: -7.43%

## Cn1cc(CC2CC(=O)N(Cc3ccccc3OC(F)F)C2=O)cn1 (stereo not given)
  cytotoxicity at 10 µM: 2.21%

## O=C(c1ccoc1)N(Cc1ccncc1)C1CC1
  cytotoxicity at 10 µM: 1.45%

## c1nc(N2CCCC2Cn2cncn2)c2ccsc2n1 (stereo not given)
  cytotoxicity at 10 µM: 14.1%

## COc1c(C)cnc(CSc2nnc(N3CCCC3)s2)c1C
  cytotoxicity at 10 µM: -13.1%

## CC(C)(C)NC(=O)C1CSCN1S(=O)(=O)c1ccccc1F (stereo not given)
  cytotoxicity at 10 µM: -8.23%

## Cn1cc(N2CCC(NC(=O)c3ccccc3F)C2=O)cn1 (stereo not given)
  cytotoxicity at 10 µM: -1.26%

## CCC(CC)c1cc(CNC(=O)N2CCC(n3cncn3)CC2)on1
  cytotoxicity at 10 µM: -4.16%

## Cc1oc(-c2ccsc2)nc1CC(=O)NCC(=O)Nc1cn[nH]c1
  cytotoxicity at 10 µM: -1.36%

## Cc1cc(=O)n2ncnc2n1CC(O)c1ccccc1F (stereo not given)
  cytotoxicity at 10 µM: -13.7%

## CCc1cnc(CN(C)C2CCN(CCCNS(C)(=O)=O)C2)o1 (stereo not given)
  cytotoxicity at 10 µM: -3.4%

## Cc1cc(C)n(C2CCCN(C(=O)c3cccc(F)c3F)C2)n1 (stereo not given)
  cytotoxicity at 10 µM: 4.35%

## O=C(NCCO)Nc1c(F)cc(F)cc1-c1ccccc1
  cytotoxicity at 10 µM: -1.99%

## CC1CCN(C)c2ccccc2N1C(=O)c1ccn(C)c(=O)c1 (stereo not given)
  cytotoxicity at 10 µM: 2.36%

## CNS(=O)(=O)CC1CCCN1C(=O)c1cccc(Cl)c1 (stereo not given)
  cytotoxicity at 10 µM: -1.5%

## O=C(Nc1ccc(CC(=O)N2CCSCC2)cc1)NC1CCCC1
  cytotoxicity at 10 µM: -7.01%

## O=C(Nc1ccc(F)c(-n2cccc2)c1)NC1(CCO)CCOCC1
  cytotoxicity at 10 µM: 8.67%

## CN(C)c1nc(N)nc(CSCCC(=O)Nc2cccc(Cl)c2)n1
  cytotoxicity at 10 µM: 0.779%

## O=S(=O)(c1ccccc1)N1CCN(Cc2ccc(F)cc2Br)CC1
  cytotoxicity at 10 µM: -2.57%

## CCN1CCC(CNC(=O)Nc2cnn(CC(N)=O)c2)C1 (stereo not given)
  cytotoxicity at 10 µM: 1.1%

## Cc1cccc2nc(CNCc3cccc4c3OCCCO4)cn12
  cytotoxicity at 10 µM: 20.8%

## NC(=O)CN1CCC(OCc2ccc(Cl)c(Cl)c2)CC1
  cytotoxicity at 10 µM: -0.497%

## CC(C)(C#N)c1ccc(NS(=O)(=O)CC2CCCCO2)cc1 (stereo not given)
  cytotoxicity at 10 µM: 0.548%

## O=C(CNc1ccccc1S(=O)(=O)C(F)F)NCc1ccco1
  cytotoxicity at 10 µM: -53%

## O=C(NCC1(O)CCOC1)NCC1(c2ccccc2Cl)CC1 (stereo not given)
  cytotoxicity at 10 µM: -45.7%

## Cc1csc(C2(NCc3nnc(-c4ccco4)o3)CCCC2)n1
  cytotoxicity at 10 µM: 0.416%

## Cc1ccc(OCC(O)CN(C)CC(=O)NC(C)C)c(C)c1 (stereo not given)
  cytotoxicity at 10 µM: -7.55%

## Cc1nn(C)c(Oc2cccnc2)c1NC(=O)C1CCCO1 (stereo not given)
  cytotoxicity at 10 µM: -8.78%

## CNC(=O)Cc1noc(Cc2cccc(Cl)c2)n1
  cytotoxicity at 10 µM: 0.335%

## CCOCC1CN(C(=O)CC2=CCCCC2)Cc2nnn(C)c21 (stereo not given)
  cytotoxicity at 10 µM: -110%

## CCc1cnc(N2C[C@H]3CCCC(N(C)Cc4ccccn4)[C@H]3C2)nc1 (stereo not given in full)
  cytotoxicity at 10 µM: -114%

## COCCC(=O)N1CCC2(COCc3cnc(-c4cccnc4)nc32)C1 (stereo not given)
  cytotoxicity at 10 µM: -115%

## O=C(C1=CCCC1)N1C[C@@H]2COC[C@]2(COc2cccnc2)C1
  cytotoxicity at 10 µM: -5.38%

## COCCC(=O)N1CCC2(COCc3c(C)nc(NCC4CC4)nc32)C1 (stereo not given)
  cytotoxicity at 10 µM: 2.19%

## CCOCC1CN(Cc2cnn(C)c2)Cc2ncn(CC3CC3)c21 (stereo not given)
  cytotoxicity at 10 µM: 2.21%

## O=C(Cc1ccc(-c2ccccc2)cc1)N1CCOCC(O)C1 (stereo not given)
  cytotoxicity at 10 µM: 1.51%

## CCOc1ncccc1CNc1cc(COC)ncn1
  cytotoxicity at 10 µM: 6.41%

## COCc1nc(CNC2CCN(C(C)C)CC2)no1
  cytotoxicity at 10 µM: 4.04%

## O=C1CC[C@H]2CN(c3ncccc3F)CC[C@H]2N1CCc1ccccc1
  cytotoxicity at 10 µM: 4.52%

## CN(Cc1cnn(C)c1)c1nccc(-c2cc(C(=O)O)ccn2)n1
  cytotoxicity at 10 µM: -7.33%

## Cc1nc(C(=O)N2CCN(C(=O)C3CCC3)[C@@H]3CS(=O)(=O)C[C@@H]32)cs1
  cytotoxicity at 10 µM: 12.5%

## Cc1cc(C)c2nc(CN3CCC(C#N)CC3)cc(O)c2c1
  cytotoxicity at 10 µM: 6.27%

## COCCC(=O)N1CCC2(CCCN(Cc3cc(OC)ccc3F)C2)C1 (stereo not given)
  cytotoxicity at 10 µM: 3.55%

## c1c[nH]c(-c2cn(CCSc3cnn[nH]3)nn2)n1
  cytotoxicity at 10 µM: -47.5%

## CCn1cnnc1Cn1cccc(C(F)(F)F)c1=O
  cytotoxicity at 10 µM: -9.8%

## Cc1nn(C)cc1Cn1c(=O)ccc2ccccc21
  cytotoxicity at 10 µM: -12.5%

## CSCC(=O)N1CCc2c(cnc(C)c2-c2noc(-c3ccco3)n2)C1
  cytotoxicity at 10 µM: 2.93%

## Cc1cccc(N2CCC(N3CCC4(CCCNC4=O)C3)CC2)c1C (stereo not given)
  cytotoxicity at 10 µM: -5.66%

## N[C@@H]1CCN(Cc2ccccc2CS(=O)(=O)c2ccccc2)C[C@H]1O
  cytotoxicity at 10 µM: -2.58%

## CC(C)c1nc(CN(C)C(=O)CNS(=O)(=O)c2cccs2)no1
  cytotoxicity at 10 µM: -16.8%

## O=C1CC(NCc2cccc(O)c2)CN1CCc1cccc(Cl)c1 (stereo not given)
  cytotoxicity at 10 µM: -130%

## O=c1[nH]cccc1-c1nccc(C2(c3ccccc3Cl)CCNCC2)n1
  cytotoxicity at 10 µM: -6.27%

## Cc1cc(N2CCN(C(=O)C(C)n3ccnc3C(C)C)CC2)cc(C)n1 (stereo not given)
  cytotoxicity at 10 µM: -3.59%

## COCCCn1cnnc1C(C)NC(=O)c1[nH]c2ccc(C)cc2c1C (stereo not given)
  cytotoxicity at 10 µM: 2.52%

## CCOCCC(=O)N1CCCC(CO)(CC2CC2)C1 (stereo not given)
  cytotoxicity at 10 µM: 7.58%

## NCc1cn(-c2ccccc2C(=O)NCc2cccc(Cl)c2)cn1
  cytotoxicity at 10 µM: 4.14%

## Nc1nc(CN2CCCCC2Cn2cncn2)nc2ccccc12 (stereo not given)
  cytotoxicity at 10 µM: -15.6%

## CCOC1CCN(C(=O)Nc2ccc(=O)n(C)c2)CC1
  cytotoxicity at 10 µM: -10.4%

## Cc1occc1C(=O)NCc1cccnc1N(C)C
  cytotoxicity at 10 µM: -5.89%

## O=C(NC1CCS(=O)(=O)C1)N1CCN(c2cnccn2)CC1 (stereo not given)
  cytotoxicity at 10 µM: -0.685%

## CN(CC(=O)Nc1ccc(Br)cn1)C(=O)Cc1ccc(O)cc1
  cytotoxicity at 10 µM: -0.0241%

## OC(CNCCn1cccn1)c1ccc2c(c1)OCCO2 (stereo not given)
  cytotoxicity at 10 µM: -0.361%

## Cn1ncc2c1CCCC2NCc1cnc(-c2ccccc2)nc1 (stereo not given)
  cytotoxicity at 10 µM: -5.43%

## Cn1cc(CN2CCN(CC3(c4ccccc4)CC3)CC2)cn1
  cytotoxicity at 10 µM: 2.86%

## Cn1ccnc1CNC(=O)c1cnc(C2CCNCC2)cn1
  cytotoxicity at 10 µM: -1.31%

## Cc1ccccc1OC1CCN(CC(=O)Nc2cnn(C)c2C)CC1
  cytotoxicity at 10 µM: -8.09%

## c1ccc(CN2CCc3ncnc(C4CCOC4)c3CC2)nc1 (stereo not given)
  cytotoxicity at 10 µM: 8.88%

## c1nc(CCC2CCCCN2)cc(N2CCCC2)n1 (stereo not given)
  cytotoxicity at 10 µM: -21.6%

## c1csc(CN2CCC3(CCCN3CC3CC3)CC2)n1
  cytotoxicity at 10 µM: 8.22%

## O=C1[C@H]2CN(Cc3ccncc3)C[C@H]2CN1c1cncnc1
  cytotoxicity at 10 µM: -0.748%

## O=C(NC1CCC1)[C@@H]1C[C@@H]2CCN(Cc3ccncc3)C[C@H]2O1
  cytotoxicity at 10 µM: -22.5%

## Cc1cc(CN2C[C@@H]3COC[C@]3(COCc3csc(C)n3)C2)no1
  cytotoxicity at 10 µM: 1.17%

## Cn1nc(C2CCN(C(=O)CCN3CCOCC3)CC2)c2cccnc21
  cytotoxicity at 10 µM: -13.8%

## O=C(C[C@@H]1COC[C@H]2CN(Cc3ccccn3)C[C@@H]12)N1CCOCC1
  cytotoxicity at 10 µM: -1.63%

## CC(=O)N1CCn2c(-c3ccccc3)cnc2C12CCNCC2
  cytotoxicity at 10 µM: 7.43%

## CC(C)N1[C@H](Cn2cccn2)C[C@@H]2CN(C3CCOCC3)CC[C@@H]21
  cytotoxicity at 10 µM: 3.92%

## O=c1cc(CNS(=O)(=O)C2CC2)nc2n1CCCN(CC1CC1)C2
  cytotoxicity at 10 µM: -104%

## COCCO[C@H]1CCN(Cc2cccs2)[C@H]1Cc1cccnc1
  cytotoxicity at 10 µM: -2.23%

## Cc1nn(C)c(C)c1CNCc1ccc(N2CCOCC2)nc1
  cytotoxicity at 10 µM: 3.68%

## COCCN1CCN(Cc2c(C)noc2C)Cc2ccc(C)nc21
  cytotoxicity at 10 µM: 3.47%

## CC(CCc1ccccc1)NC(=O)CNCCCN1CCOCC1 (stereo not given)
  cytotoxicity at 10 µM: -11.1%

## CC(C)CCN1C[C@@H]2C[C@H](C(=O)Nc3ccccc3)[C@H](C1)O2
  cytotoxicity at 10 µM: -7.99%

## CN(C)C(=O)CN1C[C@H]2CC[C@@H](C1)N(Cc1c(Cl)cncc1Cl)C2
  cytotoxicity at 10 µM: 6.02%

Source: ChEMBL document CHEMBL4513216, “Probing the Open Global Health Chemical Diversity Library for Multistage-Active Starting Points for Next-Generation Antimalarials” (ACS Infect Dis, 2020)
